Experimental data reported in the EternaBench riboswitch data.

System: MS2 coat protein
Test: apparent Kd, MS2 coat protein; higher = weaker binding; RNA-MaP array; FMN 200 µM where present
Summary of the method: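 Green signal was scaled to red-channel RNA signal and control-cluster median Fmax, and the apparent Kd was taken as the median of filtered per-cluster binding-curve fits. The binding series used SNAP-549-labelled MS2 coat protein from 0.7 or 1.5 nM, doubling to 3 µM, on designs transcribed by stalled E. coli RNA polymerase on Illumina sequencing-chip clusters. Each series ran without and then with constant ligand in 100 mM Tris-HCl pH 7.5, 80 mM KCl, 4 mM MgCl2, BSA, DTT, yeast tRNA and Tween-20.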

[1] = designed as: OFF switch for flavin mononucleotide, no ligand
[2] = ligand present: flavin mononucleotide, designed as: OFF switch for flavin mononucleotide
[3] = designed as: ON switch for flavin mononucleotide, no ligand
[4] = ligand present: flavin mononucleotide, designed as: ON switch for flavin mononucleotide

| Sequence | apparent Kd [1] | apparent Kd [2] | apparent Kd [3] | apparent Kd [4] |
| --- | --- | --- | --- | --- |
| CAGCAGUGUAAGAAGGCUGCUCCGAUAAGGAGCAGAGGAUAUUACAUGAGGAUCACCCAUGUAUGAACCAAUAGCUGAAAUAAA | 9.12 nM | 85.3 nM |  |  |
| AGAAAGAAGCAAGGAUAUUGUAAAAUUAAUGUACAAGAAGGUGCUGUUUAUGUCUCUUAACAUGAGGAUCACCCAUGUAUUGGU |  |  | 68.6 nM | 45.9 nM |
| UAAGUACAUGAGGAUCACCCAUGUUGGAAUAGAGCAGGAUAUGUGCAGAGGGAAAUAAAAACAGAAGGGCUAAGAA |  |  | 45.3 nM | 28.6 nM |
| AACAGCACAGGAUAUACAUGAGGAUCACCCAUGUGAGAAUUAAGUGGCGUACCACAAAGUAGAAGGGUGCUGGA | 37.1 nM | 286 nM |  |  |
| GGACCGUGCAGAGUUGGCGGUCGGCAGGAUAUGACAUGAGGAUCACCCAUGUGAACUCCAUUGGGUCAGAAGGGCCACGACACA | 17.6 nM | 78 nM |  |  |
| UGAACUAUGUAGAAGGCCCAUAUUUAUAUUUAGGGAGGAUAUACAUGAGGAUCACCCAUGUAUAGAGCAAGUGGACUUGUCAGU | 9.19 nM | 10.3 nM |  |  |
| ACCCAACAUGAGGAUCACCCAUGUCAGGAUAUCCAUCUAUACUCGAAAGAGUAUAGAUGGAGAAGGGACAGAGG | 94.8 nM | 92.9 nM |  |  |
| AAGUCUGGAUGAGGAUAUCAGCUGUAACUGACGUCGACAUGAGGAUCACCCAUGUUGCUAUAGGGUGAGAAGGCAUUUGGGCAA |  |  | 106 nM | 28.6 nM |
| GAGCGAAAGCUCAAUGUCGAUAGCAGAAGGACAUGUAAAUACAUGAAAACAUGAGGAUCACCCAUGUAGGAUAUGCUAUCGACU | 5.46 nM | 12.7 nM |  |  |
| ACAUGAGGAUGAGGAUAUUCAUACAUGAGGAUAGAAGAAGGCAUACAUGAGGAUCACCCAUGUAUACACAUGAGGAUCUCCCAU | 25.5 nM | 30.5 nM |  |  |
| UGUUGUAUUACAGGAUAUCUAUUAUUUUGAUUUAGAGAAGGGUAUUCACAUGAGGAUCACCCAUGUAUAUACGAGGAAGUUGUG |  |  | 47.7 nM | 47.9 nM |
| ACAUGAUACAAGAAGGAUGUAUUAGAUUUGAUCAUAGGAUAUUGUUAUAUUGUUUACUCUAAUAACAUGAGGAUCACCCAUGUA |  |  | 10.7 nM | 7.53 nM |
| UGUCGGAGCAGAGGAUAUUACAUGAGGAUCACCCAUGUAUGUACCAAUAGCUGGAAACAGCAAUGUAAGAAGGCUGCUCCGACA | 6 nM | 24.7 nM |  |  |
| GUUAUAAAGGUAGGAUAUAGUAUUAUAAUUAAAUUAGAAGGAUCUCACAUGAGGAUCACCCAUGUAAGAGGAUCACCCAUGUAG | 20.7 nM | 15.9 nM |  |  |
| UUGGACGUCGUAGGAUAUGUAGGAUAUUCCUACAUGAGGAUCACCCAUGUUGACAUGGAAGAAGGACAGCAGGACGAUGUCCAU |  |  | 690 nM | 12.9 nM |
| CAAGGUGGAGGAUAUACAUGAGGAUCACCCAUGUAAGGACAAUAAAUAAGAUGAAGAAGUAGAAGGCCACUCAA | 41.4 nM | 46.3 nM |  |  |
| GGAUCGAAUGUGAGGAUAUGCUGGUCCUUGGAUCAGCAGAAGGCACAUGAGGAUCACCCAUGUCCAAGCGGUCC | 212 nM | 559 nM |  |  |
| UGGUUGUGAGGAUAUCCAAUAUAUGACAUGAGGAUCACCCAUGUUUCCACUCGUACCUCCGGAGAAGGCACUUGGU | 33.4 nM | 28.4 nM |  |  |
| AAUCGGGAGCAGAAGGCAUGUAAUAAGACAUGAGGAUCACCCAUGUAGUUAAGGCGAAAGCCGCAUGAGGAUAUGCUCCCGUAA |  |  | 5.26 nM | 4.99 nM |
| UUUAAACAUGAGGAUCACCCAUGUCGUUCAAAUCAAGGAUAUCAAGCGUAUGCGCACGCUUGAGAAGGUGAAGCUC |  |  | 47.2 nM | 135 nM |
| CAGCGCUGUCGAGAGGAUAUGCGGUGAUGGACAUGAGGAUCACCCAUGUUAGCGACAGCAUCACGGCAGAAGGCUCUACCCGCUG |  |  | 13.2 nM | 12.8 nM |
| CGUAACUGCAUAGGAUAUUGAUACAUGAGGAUCACCCAUGUUUUUCGGAUUAGAUAUAUACUUAGCAAGAAGGAUGGAGUUACG |  |  | 9.58 nM | 6.57 nM |
| CGCUACUACCAGAAGGACAUGAGGAUCACCCAUGUAGGAUAUGGGUUACAAGUACCAGUGUAAAGAAACUACGCUACAGUAGCG |  |  | 57.8 nM | 8.73 nM |
| GGGUACAUCGGAGGAUAUCAUGUAUAUACAUGAGGAUCACCCAUGUCGAUGGAGACAUCGGAGAUUGAGAAGGCCGAUGUACCG |  |  | 826 nM | 31.5 nM |
| GAGUGGAAGGCCGCUACAUGAGGAUCACCCAUGUGCUAAGCACAGGAUAUCGCGCUGGCCCGGCGCGAGAAGGGUGACGGCCUG |  |  | 674 nM | 324 nM |
| AAAAAACAUGAGGAUCACCCAUGUCAGGAUAUCCGAAAAAAAAAAAAAAAAAAAAAAAGGAGAAGGGACAAAAA | 100 nM | 83.8 nM |  |  |
| UUUGUAAUGUCAGGAUAUUUUAUAAGUCAUACUGAAGAAGGGAUAAUUAUACUCAUGUACAUGAGGAUCACCCAUGUUAAAUAU |  |  | 43.6 nM | 33.6 nM |
| UAUAUAAUUAAGAGCUGGAACUCAACAUGAGGAUCACCCAUGUAGGAUAUCAGCACGAUAAGUGCUGAGAAGGACAUCCAGCUC | 16.6 nM | 17.8 nM |  |  |

| Sequence | apparent Kd [1] | apparent Kd [2] | apparent Kd [3] | apparent Kd [4] |
| --- | --- | --- | --- | --- |
| GGUUGACAAAGUCAACCUUAACGAACAUGAGGAUCACCCAUGUAGGAUAUGCUACUCAAAGAGUAGCAGAAGGACAUGUGUCUU | 30 nM | 169 nM |  |  |
| UUCACUCGAGUCAGGAUAUUAGUCCGCGAUAGUGUUAAGAAGGGACAUGAGGAUCACCCAUGUCACACAUGGAG | 28.2 nM | 23.2 nM |  |  |
| ACAUGAGGAUCACCCAUGUUAAACGAGGAUAUUUGACUGCACAUGAGGUUCGCCCAUGUCCUGCCGAAGAAGGUGUGAAUAAUU |  |  | 17.6 nM | 13.5 nM |
| CCGGAAGGUUAGGAUAUGCUUCCACAUAUCUAAGCAGAAGGAACCACAUGAGGAUCACCCAUGUUUAUGGGCCG | 262 nM | 261 nM |  |  |
| UUAAUCUAUACAGGAUAUCCAUACGCUGCAUACGGAGAAGGGUAACAAUCAUGAGGACAUGAGGAUCACCCAUGUUCUGAGCAU |  |  | 11.7 nM | 10.7 nM |
| CAUUGGUAAGGAUAUGCACCGAUCUCCGAAAGGAGAUCGGUGCAGAAGGUACAUGAGGAUCACCCAUGUUGAUG | 27.1 nM | 63.9 nM |  |  |
| AUAUCUCCCUAGAAGGUGUAACGACAAUUGCAUCACGUAGUUGGCGUAGCAAGGAUAUGGGACAUGAGGAUCACCCAUGUGGAU |  |  | 15.9 nM | 8.88 nM |
| CAGACCGGCGCAGGAUAUGUCGACAUGAGGAUCACCCAUGUAAGCCUCGUCUGGUCCGGUGUGUGACAGAAGGGUGUCGGCCAA | 13.1 nM | 38.1 nM |  |  |
| UGGUACUAGGGAGGAUAUGGGAAGAUACAUGAGGAUCACCCAUGUUUAAGAAUGCCGAGAGGCAACUAGAAGGCUCUAGUACCU |  |  | 416 nM | 18.4 nM |
| UGCUAGAAAGGAUAUACAUGAGGAUCACCCAUGUAACCCUAUAUGAGAGUUCCCGUUUGUAGAAGGUUCUCGUG | 16.9 nM | 26.5 nM |  |  |
| CGCUAAUUAAUUAUAUUAAUUGUACAGGAUAUGUAACAUGAGGAUCACCCAUGUAUUGGGUUUAAACAGAAGGGUAUAUUAGCG | 425 nM | 112 nM |  |  |
| AUGCUUCACACAGGAUAUACAUGAGGAUCACCCAUGUGUCCAAAGUAGCCGACACGAGCUACGCGGUAGAAGGGUGUGAAGCAU | 18.6 nM | 52.2 nM |  |  |
| GUAUUAAAGAUCCAUUUUUACAACAUGAGGAUCACCCAUGUGCAGGAUAUCGUGUGUUUUAUAUUCGAGAAGGGCAAAUUCAUU | 51.8 nM | 109 nM |  |  |
| CGCAAGUCAGGAUAUUCGACUGGUAAAUCAGUGGAUCAGUAGGAGAAGGGACAUGAGGAUCACCCAUGUAUGUA | 43.2 nM | 51.2 nM |  |  |
| UCCUGGCGAGGAUAUACAAUGUUUUUCGCGUGUUGUUGGGAACAUGAGGAUCACCCAUGUAGAAGGUGCUACUG | 409 nM | 286 nM |  |  |
| UUGUACCGGUGAGGAUAUUUUUAAUAGAACUUUAUGAUAUACAUGAGGAUCACCCAUGUUACUUUAAAGAAGGCAUCGGAUUAU | 18.9 nM | 14.8 nM |  |  |
| GAUAGGACAGAGAAGGACAUAGCUAGAGAUACUAGCAUAUGAACCUCUACAUGAGGAUCACCCAUGUAGGAUAUCUGUCCUAUC | 6.07 nM | 6.21 nM |  |  |
| UUGAUGUCAUCAGGAUAUAGUAUUUAAGACAUAUCUUCUUUCAAACAUGAGGAUCACCCAUGUCGCUAGAAGGGAUGAUUGAUU | 17.3 nM | 15.3 nM |  |  |
| GUGGCUAGUGCAGGAUAUUGGCGCGUGUAGUGUCGAGAAGGGCACAUGAGGAUCACCCAUGUGAUCAAUCACUGCUAAGGUCGC | 6.98 nM | 7.69 nM |  |  |
| UUGGACGUCGUAGGAUAUGUAGGAUAUUCCUACAUGAGGAUCACCCAUGUUGGCAUGGAAGAAGGACAGAAGGACGAUGUCCAU |  |  | 158 nM | 4.94 nM |
| ACAUGAUAUGUAGGAUAUCACAACAUGAGUUUUAAAAUUGUAAUUUAGGAUUGAGAAGGACAUUUACAUGAGGAUCACCCAUGU | 18.6 nM | 14.7 nM |  |  |
| CGGGUCUGAGGAUAUCCAUCUUCAUACAUGAGGAUCACCCAUGUUUACCUUUGGGUUCCUGGAGAAGGCAGUUUUC | 74.9 nM | 78.4 nM |  |  |
| UCCCAACAUGAGGAUCACCCAUGUAAGGAUAUCUUACUCAUGGACGUCCAUGAGGACCGGAGAAGGUACGUGUA | 19.4 nM | 19.8 nM |  |  |
| UUUAUAAAGAUAGGAUAUUGUAUUAUAAUUAAAUAAGAAGGAUCACACAUGAGGAUCACCCAUGUAUGAGGAUCACCCAUGUAU | 15.8 nM | 14.5 nM |  |  |
| GUGGCGACGUAGAAGGGUGACAUGAGGAUCACCCAUGUGCCGAUAUUUCUCGAGAUAUGUCGGCCACAGGAUAUACGUGCCAUC |  |  | 40.1 nM | 56 nM |
| AGUGUCAUCGAGAAGGCCUCAACAUGAGGAUCACCCAUGUUGUAAUAUGGGAGGAUAUCGAUGAUACAGCUACGUUUCGUAGCC |  |  | 19.5 nM | 5.91 nM |
| CCCACGAAAGUCGAACGAUGUACGAGAAGGACAAUAACAUGACAUGAGGAUCACCCAUGUGCCAUGUAGGAUAUCGUACAUGGG | 8.55 nM | 8.17 nM |  |  |
